From the RNAGym collection of RNA variant scans (doi:10.1038/s41586-018-0170-7)

B1: tRNA (parent)
chain: GUUCCGUUGGCGUAAUGGUAACGCGUCUCCCUCCUAAGGAGAAGACUGCGGGUUCGAGUCCCGUACGGAACG

Variants of: B1
Assay: yeast fitness, log relative to wild type (ln ratio); higher = fitter; tRNA-Arg(CCU), competitive growth, 37 C, 1 M NaCl
Procedure, shortened: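 In BY4742 missing the chromosomal gene, a combinatorial tRNA-Arg(CCU) variant library was maintained on a HIS3 centromeric plasmid. Selection ran ~6.5 generations (~26.5 h) in SC-HIS 1M NaCl at 37 °C, following 4 generations in SC-HIS at 30 °C, with three outputs per input and variant counts by 125 bp paired-end Illumina sequencing. Fitness is the natural log of a genotype's generations relative to the wild type's, with generations taken as inverse-variance-weighted, OD-scaled log2 output/input frequency.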

Variant | yeast fitness (ln)
C27U A43C C66A | -0.0618
G1A C27U C66U C71U | -0.322
G1A C46U C66U A69G A70U | -0.162
G1A U2G G6U C27U C46U C66A A70U C71U | -0.0752
U2C C46U A69G A70U C71U | -0.169
U2G C66A A69G A70U | -0.131
U2G G6U C27U A43C C66A A69G A70G | -0.219
U2G G6U C27U A43C C66A A69G A70U | -0.315
C46U C66U A69G A70G | -0.216
G6U A69G C71U | -0.233
G1A U2G C27U C66A A70G | -0.25
G6A C27U C46U A70U | -0.144
G1A U2G C27U C66U A69G C71U | -0.395
G1A C27U A43C C66A A69G A70U C71U | -0.431
A43C C46U A69G A70G | -0.0166
G6A C27U C66A | -0.192
G1A U2C G6A A70G C71U | -0.0357
U2G G6U C27U A43C C46U C66U A69G A70G | -0.318
G6A A43C C66U A69G C71U | -0.51
G6U C46U A69G A70U | -0.204
U2G A43C C46U C66A A69G A70U | -0.0871
U2G A43C C46U C66A A69G A70G | -0.186
U2G G6U A43C C46U C66U A69G A70U | -0.286
G6U A43C C46U A69G A70U | -0.236

Variant | yeast fitness (ln)
G1A C46U C66U | -0.118
U2C G6U | -0.00207
G1A U2C G6A A43C C46U C66U | -0.085
G1A U2C G6A C27U A43C C46U A70U C71U | -0.153
G1A C66U A70G | -0.107
G6U C71U | -0.261
G1A U2G G6A A43C C66U A69G A70G C71U | -0.612
G1A G6A C27U C46U A70G | -0.208
C27U A43C C46U A69G A70G C71U | -0.0917
G1A U2G C27U C46U C71U | -0.159
G1A U2C G6A C27U C46U C66U A69G A70U | -0.0756
G1A G6U C27U A43C A69G A70U C71U | -0.58
G1A U2C G6U C27U A43C C46U C66U A69G A70U C71U | -0.398
U2C G6A C46U A70U C71U | -0.0461
G1A U2G A43C C46U A69G A70U | -0.132
G6U A43C C46U C66A A69G A70U | -0.113
G1A U2G C27U A43C A70G | -0.176
U2C G6A A43C C46U | -0.0201
U2G A70G | -0.0201
G1A G6A C27U A43C C46U C66A A70G C71U | -0.293
G1A A43C C46U C66A A69G A70G | -0.169
U2C G6A C46U C66U A69G A70G C71U | -0.00401
U2G G6U C46U C66U C71U | -0.2
U2G G6U A43C C66U A69G A70U C71U | -0.468

Variant | yeast fitness (ln)
G1A G6A C66U A70G C71U | -0.0543
G1A U2C G6A C27U C46U A69G A70U | -0.07
U2C A43C C46U C71U | -0.193
U2C G6U C27U A70G C71U | -0.309
G6A C66A A70U C71U | -0.241
G6A C27U A43C C46U C66A | -0.269
G6A C27U C66A A70U C71U | -0.246
U2C C46U A69G A70G | -0.016
G1A G6U C46U C66A A69G A70U C71U | -0.341
U2C G6U C27U A43C C46U C66U A69G C71U | -0.465
G1A U2C C27U C46U A69G C71U | -0.192
G1A A43C C46U C66U A70U | -0.124
U2G G6U C27U C66U A70U C71U | -0.343
U2G G6U C27U A43C C66U A69G | -0.31
G1A U2C G6U A43C C66U A69G A70G C71U | -0.344
G1A U2G G6U C46U A69G A70U | -0.211
G1A G6A A43C C46U C66U A70G | -0.194
U2G G6U C27U A70U | -0.397
U2C G6A C27U A70U C71U | -0.141
U2G C27U C46U C66A A69G A70U | -0.0493
U2C G6A A69G A70U | -0.0533
G1A U2G C27U C46U C66U A70U | -0.123
U2G C46U | -0.0208
G6U C27U A43C A69G C71U | -0.384

Variant | yeast fitness (ln)
G1A U2G A43C C66U A69G A70G C71U | -0.457
U2G G6A A43C C66U A70U | -0.0213
G1A U2G G6U C27U C46U C66U C71U | -0.285
G1A G6U A43C C46U C66U A69G A70G | -0.389
U2G G6U C46U C66U A70G | -0.137
G1A G6U C27U C46U C66A A70G | -0.233
G1A U2C G6U C27U C66U A70U | -0.176
U2C G6U A69G A70G C71U | -0.325
G1A C66A A70U | -0.0714
U2C G6A C27U A43C C46U A70G | -0.133
G1A G6A C46U C66A A70G C71U | -0.128
U2G G6U A43C C46U A70U | -0.337
G6U C46U C66U A70U C71U | -0.302
U2G A43C C66A A70U C71U | -0.316
G6A C27U C46U C66U A70U | -0.0845
C27U A43C C66A A69G A70G C71U | -0.369
U2G G6U A43C C66U A69G A70U | -0.379
G1A G6A C66U A69G A70U C71U | -0.266
U2G C66U | -0.0538
U2G G6U C27U A43C C66U A70G C71U | -0.316
G6U C27U C66A A69G | -0.0157
C27U C66A C71U | -0.117
U2C G6A C27U A43C C46U C66U A69G A70G C71U | -0.0764
U2G G6A A43C | -0.0921

Variant | yeast fitness (ln)
G1A U2G G6A A70U | -0.0829
G1A U2G G6A A70G | -0.16
U2G G6U C27U A43C C46U A69G C71U | -0.336
G1A U2C G6A A43C C46U A69G A70G | -0.191
G6U C27U A43C C46U C66U A69G A70G | -0.396
G1A C27U A43C A70G C71U | -0.426
G1A U2C C27U C66U A70G C71U | -0.127
U2G C46U C66A A70G C71U | -0.116
C27U A43C C46U A70G | -0.0288
G1A U2C G6U A43C C46U C66A A70U | -0.177
U2G G6A C27U A43C C46U C66U | -0.102
C27U A69G A70U C71U | -0.294
U2G C27U A43C C46U C66A A69G C71U | -0.34
U2G G6A C27U A43C C46U A70U C71U | -0.176
G6U C27U A43C C46U C66U A70U | -0.322
G1A U2C G6U A43C A69G A70U C71U | -0.248
U2G G6A A43C A70U | -0.14
G6U A69G A70G C71U | -0.282
U2G A43C C46U C66U C71U | -0.2
C46U C66A A70G C71U | -0.0671
G1A U2C G6A C46U | 0.00156
U2G A43C C66A | -0.0672
G1A U2G C27U A43C C46U C66A A70G | -0.178
U2C G6U C27U A43C A70U C71U | -0.253

Variant | yeast fitness (ln)
U2C G6U C27U A43C C46U C66U A69G A70U C71U | -0.391
U2G G6A C27U C46U C66U C71U | -0.17
G1A U2G G6A A43C C46U C66U A69G A70U C71U | -0.425
G1A U2G G6U C46U | -0.0886
U2G G6A C27U A43C C46U A69G A70U | -0.159
U2C G6A A43C C46U C66A | -0.2
G1A C27U C46U C71U | -0.0338
G1A U2C C27U A70U | -0.0826
G1A U2G C27U A43C C66U A70G C71U | -0.383
U2G G6A C27U C46U C66A A69G C71U | -0.325
U2C A69G C71U | -0.158
G1A G6A C27U C66U A69G A70G C71U | -0.442
U2G G6A C27U A43C C66A A70G C71U | -0.23
G6U C46U C66U A70G C71U | -0.138
G1A U2C G6U A43C C46U C66U A69G A70G C71U | -0.201
G6U A43C C66U A69G A70G C71U | -0.442
G1A C27U C46U C66U A70U | -0.154
G6A C46U C66A A70U | -0.0387
G6U C66A A69G A70G | -0.0205
U2C G6U C27U C66U A70G | -0.215
U2G G6A A69G A70U C71U | -0.264
U2C G6U C27U C66A | -0.24
G6U C27U A43C C66A A69G A70U C71U | -0.389
G1A U2C A43C A70G C71U | -0.011

Variant | yeast fitness (ln)
U2C G6U A43C C46U C66U | -0.158
U2C G6A C46U C66U A69G | -0.293
C27U C66A A70U C71U | -0.182
G1A G6U C46U C66A A69G A70G C71U | -0.162
G1A U2G G6U A69G A70G | -0.183
A43C C46U C66A A69G A70G | -0.0183
C27U A43C C46U A69G A70U C71U | -0.317
G6A C66U A70U C71U | -0.462
C27U A43C C46U C66A A69G A70G C71U | -0.122
G1A U2C G6U C46U A70U C71U | -0.033
U2G G6U C27U A43C C46U A69G A70G | -0.242
U2G C66U A69G | -0.195
G6U C27U A43C C66U A69G A70U | -0.349
G1A U2G C27U C46U A69G A70G | -0.21
G1A U2C G6A A43C C46U A70G | -0.0508
U2C C27U C46U C66U A69G A70G | -0.0845
U2G C27U A43C C66U A70G C71U | -0.331
G1A C27U C71U | -0.0389
G6A C27U A43C C46U C66U A69G A70G | -0.369
G1A U2G G6U C27U C46U C66A A70U | -0.322
G6A C46U C66A | -0.0719
U2C G6U C27U A43C C66U A69G A70U C71U | -0.419
C66A A69G A70U C71U | -0.32
